# Test results taken from ChEMBL document CHEMBL4680220, “Synthesis and biological evaluation of acridine-based histone deacetylase inhibitors as multitarget agents against Alzheimer's disease” (Eur J Med Chem, 2020).
# Tested on: Hippocampal neurone
# Assay: Induction of neurite outgrowth in Sprague-Dawley rat primary hippocampal neurons assessed as increase in length of axonal neurite incubated for 3 days by DAPI staining based immunofluorescence microscopic analysis
# Format: functional
# Settings: time 3.0 day
# How it was run: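 Primary hippocampal neurons from embryonic Sprague-Dawley rats, plated on poly-D-lysine and kept in B27-neurobasal medium. Treated with DMSO or compound from DIV3 for three days, fixed at DIV6 in 4% paraformaldehyde. Axons stained with anti-tau, dendrites with anti-MAP2, nuclei with DAPI; fluorescence microscopy. At least 20 neurons traced for number and length of primary, secondary and tertiary neurites.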
smiles,measurement,value
O=C(NO)c1ccc(Nc2c3ccccc3nc3ccc(Br)cc23)cc1,Activity,Dose-dependent effect
